# Measured values reported in PMC5598417 (Toxicology Reports, 2014).
# Columns and labels:
# [1] = test system: MA-10 cells; assay: Reactive oxygen species assay; format: cell-based, murine; conditions: for ROS formation compared with vehicle-treated control cells: 100 μM, 48-h exposure
# In short: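 MA-10 cells seeded at 7.5 × 10^4 cells/well in gelatin-coated plates 24 h beforehand, loaded with H2-DCFDA (10 μM, 2 h, 37 °C), then washed twice in warm PBS. Exposure to 0.01–100 μM in serum-free, phenol red-free DMEM/F-12 (≤0.1% DMSO) for up to 48 h. Fluorescence read at 485/530 nm at 0, 1, 24 and 48 h and expressed as % of time-matched control. Positive controls were H2O2 20 mM (1 h) and rotenone 100 μM (24/48 h). Three independent experiments, quadruplicates.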
# [2] = test system: MA-10 cells; assay: Expression of steroidogenic genes in MA-10 cells; format: cell-based, murine; conditions: 6-h exposure; conazole 10 μM
# [3] = humans; cited from earlier work
# [4] = test system: MA-10 cells; assay: Basal testosterone secretion by MA-10 Leydig cells; format: cell-based, murine; conditions: for decrease of basal T secretion compared with vehicle-treated control cells: 10 μM; for decrease of basal T secretion compared with vehicle-treated control cells / T secretion, concentration curves without LH: 48 h; for T secretion, concentration curves without LH: SU10603 0.05-1 μM, FLUS or TEBU 0.3-10 μM, Supplementary Fig. 1; for T secretion by MA-10 cells compared with vehicle-control: basal T secretion, conazole 10 μM
# [5] = target: T1, androgen receptor (AR) (Homo sapiens, UniProt P10275); format: cell-based; conditions: BMR25%FLUT/BMR25%FLUT conazole
# T1 sequence (P10275 1-920): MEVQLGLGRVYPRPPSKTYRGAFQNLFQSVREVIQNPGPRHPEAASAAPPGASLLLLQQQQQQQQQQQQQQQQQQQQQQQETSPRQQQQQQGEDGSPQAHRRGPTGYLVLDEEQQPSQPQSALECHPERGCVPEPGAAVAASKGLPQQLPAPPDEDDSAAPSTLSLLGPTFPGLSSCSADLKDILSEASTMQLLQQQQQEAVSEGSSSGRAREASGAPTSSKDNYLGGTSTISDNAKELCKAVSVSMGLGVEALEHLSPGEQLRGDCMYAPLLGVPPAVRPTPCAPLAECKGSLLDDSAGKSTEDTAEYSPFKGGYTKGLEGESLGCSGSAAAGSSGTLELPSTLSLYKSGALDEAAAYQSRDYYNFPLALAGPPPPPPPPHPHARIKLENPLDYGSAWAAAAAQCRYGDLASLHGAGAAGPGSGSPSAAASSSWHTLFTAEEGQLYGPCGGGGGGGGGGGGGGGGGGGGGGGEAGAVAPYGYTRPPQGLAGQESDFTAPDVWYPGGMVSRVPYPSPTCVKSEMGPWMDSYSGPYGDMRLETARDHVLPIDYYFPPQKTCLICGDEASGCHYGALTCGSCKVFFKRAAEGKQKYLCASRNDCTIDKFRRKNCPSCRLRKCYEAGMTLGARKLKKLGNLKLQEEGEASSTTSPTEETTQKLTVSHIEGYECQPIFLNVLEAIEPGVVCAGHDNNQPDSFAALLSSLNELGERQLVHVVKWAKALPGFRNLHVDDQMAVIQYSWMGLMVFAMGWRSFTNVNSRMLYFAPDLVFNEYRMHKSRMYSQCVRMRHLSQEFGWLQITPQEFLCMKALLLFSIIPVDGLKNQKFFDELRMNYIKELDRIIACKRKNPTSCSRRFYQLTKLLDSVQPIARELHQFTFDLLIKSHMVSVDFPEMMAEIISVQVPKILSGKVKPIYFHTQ
# [6] = test system: MA-10 cells; assay: Expression of cholesterol biosynthesis genes in MA-10 cells; format: cell-based, murine; conditions: 6-h exposure; cAMP 100 μM, conazole 10 μM
# [7] = test system: MA-10 cells; assay: LH-induced testosterone secretion by MA-10 Leydig cells; format: cell-based, murine; conditions: read-out: IC50 of T secretion inhibition in combination with LH; LH 10 ng/mL; 48-h exposure
# [8] = cited from earlier work
Compound,ROS formation compared with vehicle-treated control cells [1],"gene expression of five steroidogenic genes (StAR, Cyp11A1, Cyp17A1, 3β-HSD1, 17β-HSD3) [2]",decrease of basal T secretion compared with vehicle-treated control cells [4],further results
"CC(C1CC1)C(O)(Cn1cncn1)c1ccc(Cl)cc1 (centres unmarked) [CYPRO, Cyproconazole]",did not significantly change,did not significantly affect,–,–
"OC(Cn1cncn1)(Cn1cncn1)c1ccc(F)cc1F [FLUC, Fluconazole, reference compound]",did not significantly change,–,–,Tmax [3]: approximately 2 h
"C[Si](Cn1cncn1)(c1ccc(F)cc1)c1ccc(F)cc1 [FLUS, Flusilazole]",1.2 fold,did not significantly affect,more than 50%,"T secretion, concentration curves without LH [4]: concentration-dependently inhibited T secretion"
"CCCCC(O)(Cn1cncn1)c1ccc(Cl)cc1Cl (centres unmarked) [HEXA, Hexaconazole]",1.2 fold,–,more than 50%,REP (relative effect potency as compared to flutamide) [5]: 0.26; T secretion by MA-10 cells compared with vehicle-control ([4]; 48-h exposure): 36%
"CCCCC(C#N)(Cn1cncn1)c1ccc(Cl)cc1 (centres unmarked) [MYC, Myclobutanil]",did not significantly change,–,–,–
"CCCC(Cn1cncn1)c1ccc(Cl)cc1Cl (centres unmarked) [PEN, Penconazole]",did not significantly change,–,–,–
"CCCN(CCOc1c(Cl)cc(Cl)cc1Cl)C(=O)n1ccnc1 [PRO, Prochloraz]",1.3 fold,did not significantly affect,more than 50%,T secretion by MA-10 cells compared with vehicle-control ([4]; 48-h exposure): 23%; gene expression of Cyp51 in comparison with vehicle-treated cells [6]: 1.7 fold; gene expression of HMG-CoA red in comparison with vehicle-treated cells [6]: 1.9 fold
"O=C1c2cc(Cl)ccc2CCC1c1cccnc1 (centres unmarked) [SU10603, reference compound]",–,–,–,"decrease of T secretion compared to vehicle-treated cells ([4]; SU10603 1 μM, 48-h exposure): 82%; T secretion, concentration curves without LH [4]: concentration-dependently inhibited T secretion; IC50 [7]: 500 nM"
"CC(C)(C)C(O)(CCc1ccc(Cl)cc1)Cn1cncn1 (centres unmarked) [TEBU, Tebuconazole]",1.4 fold,did not significantly affect,more than 50%,"elimination half-life in soil [8]: approximately 800 days; T secretion, concentration curves without LH [4]: concentration-dependently inhibited T secretion; gene expression of Por in comparison with vehicle-treated cells [6]: 0.8 fold"
"CC(C)(C)C(=O)C(Oc1ccc(Cl)cc1)n1cncn1 (centres unmarked) [TRIA, Triadimefon]",did not significantly change,–,–,–
"CC1(C)CCC(=Cc2ccc(Cl)cc2)C1(O)Cn1cncn1 (centres unmarked) [TRIT, Triticonazole]",did not significantly change,–,more than 50%,REP (relative effect potency as compared to flutamide) [5]: 0.25; T secretion by MA-10 cells compared with vehicle-control ([4]; 48-h exposure): 44%
"C=C(C)[C@H]1Cc2c(ccc3c2O[C@@H]2COc4cc(OC)c(OC)cc4[C@@H]2C3=O)O1 [rotenone, reference compound]",–,–,–,"ROS production, % of the control ([1]; rotenone 100 μM, 48 h): 158 ± 18%"
